# Laboratory results taken from publication PMC9894536 (Biomaterials science, 2023).
# Where a SMILES comes first, the peptide text is derived from it. The star is where a group is joined. X1 = C[C@H](Cn1cnc2c(N)ncnc21)OCP(=O)(O)OCCS*; Palmitoyl = CCCCCCCCCCCCCCCC(=O)*
# Assays:
# HBV = assay: Anti-HBV efficacy, HBV DNA in supernatant of HepAD38 cells by qPCR; format: cell-based; details: Hepatitis B virus, HePAD38, 96 h, read-out: IC50, HBV production
# [1] = Nanobelt width by negatively stained transmission electron microscopy; format: physicochemical; details: TEM, 1 mM concentration, mean ± SD, n = 35
# Method in brief: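 Samples were pH 7.4 aqueous solutions (1 mM shown), negatively stained and imaged by TEM. Nanobelt widths were measured from the images and reported as mean ± SD over 35 measurements.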
# [2] = Instantaneous gelation on injection into PBS; format: physicochemical; details: 10 mM solution assembled with 10 mM Nile red, injected into 10x PBS
# [3] = Critical micellization concentration by Nile red encapsulation assay; format: physicochemical; details: fluorescence ratio 635 nm vs 660 nm, aqueous, n = 3
# Method in brief: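 Critical micellization concentration was read on a fluorometer as the concentration where the ratio of fluorescence at 635 nm (encapsulated Nile red) to 660 nm (free Nile red) shifted. Measurements were made in aqueous prodrug solutions, and data are mean ± SD of 3.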
# [4] = Free TFV release / prodrug stability with or without dithiothreitol; format: physicochemical; details: 100 μM in 1x PBS, 10 mM DTT, 37 °C; for TFV released by 24 hours with DTT: RP-HPLC and ESI MS
# [5] = In vitro gel release of TFV-PA from hydrogel depots; format: physicochemical
# Method in brief: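 Hydrogels were made from 5 and 10 mM prodrug solutions and aged at 37 °C under a fixed volume of PBS release medium. Supernatant was collected and replaced at set time points up to day 30 and analysed by analytical RP-HPLC. Release is given as nanomoles and as percent of conjugate in the original gel, mean ± SD, n = 3.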
# [6] = format: physicochemical; details: addition of PBS (final 1x PBS) to 5 mM solution; 10 ul 10x PBS to 100 ul
# Method in brief: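 Aqueous prodrug solutions, brought to pH 7.4 after purification, were gelled by adding 10× PBS at a 10:1 solution-to-buffer ratio to reach 1× PBS. Gel formation and the critical gelation concentration were judged by a simple vial-inversion test across prodrug concentrations.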
structure (smiles),measurement,setting,value
"C[C@H](Cn1cnc2c(N)ncnc21)OCP(=O)(O)O [TFV, tenofovir]",IC50,HBV,1.1 µM
CCCCCCCCCCCCCCCC(=O)N[C@H](C(=O)N[C@H](C(=O)N[C@@H](CSSCCOP(=O)(O)CO[C@H](C)Cn1cnc2c(N)ncnc21)C(=O)N[C@@H](CCC(=O)O)C(=O)O)C(C)C)C(C)C [TFV-PA2] (Palmitoyl-VVC(X1)E-OH; C-terminus assumed),nanobelt width,[1],11.8 ± 1.3 nm
same,gelation upon injection,[2],formed gels instantly upon injection
same,critical micellization concentration (CMC),[3],51 µM
same,TFV released after 1 hour with DTT,"[4]; 1 hour, RP-HPLC, n = 3",more than 90%
same,TFV released by 24 hours with DTT,[4],all TFV released
same,"average concentration in the release supernatant, 5 mM gels","[5]; 5 mM hydrogel, 37 °C, PBS release medium, RP-HPLC",361 ± 91 µM
same,"percent release on day 14, 5 mM gel","[5]; 5 mM hydrogel, 37 °C, PBS release medium, RP-HPLC, day 14, n = 3",56%
same,"prodrug released on day 14, 5 mM gel","[5]; 5 mM hydrogel, 37 °C, PBS release medium, day 14, mean ± SD",126 ± 7 nmol
same,"average concentration in the release supernatant, 10 mM gels","[5]; 10 mM hydrogel, 37 °C, PBS release medium, RP-HPLC",619 ± 268 µM
same,"percent release on day 14, 10 mM gel","[5]; 10 mM hydrogel, 37 °C, PBS release medium, RP-HPLC, day 14, n = 3",48%
same,"prodrug released on day 14, 10 mM gel","[5]; 10 mM hydrogel, 37 °C, PBS release medium, day 14, mean ± SD",217 ± 12 nmol
same,initial prodrugs released from hydrogel by day 14,"[5]; hydrogels aged at 37 °C with PBS release medium, RP-HPLC, day 14",about 50%
same,gel formation of 5 mM solution,[6],weak gel formation
CCCCCCCCCCCCCCCC(=O)N[C@H](C(=O)N[C@H](C(=O)N[C@H](C(=O)N[C@@H](CSSCCOP(=O)(O)CO[C@H](C)Cn1cnc2c(N)ncnc21)C(=O)N[C@@H](CCC(=O)O)C(=O)O)C(C)C)C(C)C)C(C)C [TFV-PA3] (Palmitoyl-VVVC(X1)E-OH; C-terminus assumed),nanobelt width,[1],18.9 ± 3.0 nm
same,gelation upon injection,[2],formed gels instantly upon injection
same,critical micellization concentration (CMC),[3],8 µM
same,TFV released after 4 hours with DTT,"[4]; 4 hours, RP-HPLC, n = 3",more than 70%
same,TFV released by 24 hours with DTT,[4],all TFV released
same,"percent released on day 30, 5 mM hydrogels","[5]; 5 mM hydrogel, 37 °C, PBS release medium, RP-HPLC, day 30, mean ± SD, n = 3",16.3 ± 1.3%
same,"prodrug released on day 30, 5 mM hydrogels","[5]; 5 mM hydrogel, 37 °C, PBS release medium, day 30, mean ± SD",36.7 ± 3.0 nmol
same,"percent released on day 30, 10 mM hydrogels","[5]; 10 mM hydrogel, 37 °C, PBS release medium, RP-HPLC, day 30, mean ± SD, n = 3",6.1 ± 0.5%
same,"average concentration of release supernatant from day 8 onwards, 10 mM gels","[5]; 10 mM hydrogel, 37 °C, PBS release medium, day 8 onwards",13.3 ± 4.2 µM
same,"prodrug released on day 30, 10 mM hydrogels","[5]; 10 mM hydrogel, 37 °C, PBS release medium, day 30, mean ± SD",27.3 ± 2.2 nmol
same,initial prodrugs retained in hydrogel on day 30,"[5]; hydrogels aged at 37 °C with PBS release medium, RP-HPLC, day 30",more than 80%
same,gel formation of 5 mM solution,[6],robust gel formation
